The results in this text go back to ChEMBL document CHEMBL4265907, “Design, synthesis and pharmacological evaluation of N4,N6-disubstituted pyrimidine-4,6-diamine derivatives as potent EGFR inhibitors in non-small cell lung cancer” (Eur J Med Chem, 2018).

The target in assay [1] is Mitogen-activated protein kinase kinase kinase kinase 4 (Homo sapiens) (UniProt O95819). Briefly: Inhibition of human N-terminal GST-tagged full length MAP4K4 catalytic domain (1 to 328 residues) expressed in baculovirus expression system at 1 uM using FAM-labeled peptide as substrate after 10 mins by mobility shift assay relative to control. Put shortly:
(§1)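 Caliper mobility-shift kinase assay. Kinase in kinase base buffer was preincubated with compound for 10 min at room temperature. FAM-labelled peptide and ATP at Km were then added, and the reaction ran at 28 °C until quenched with buffer. Screening concentration was 1 µM. Percent inhibition = (max − conversion)/(max − min) × 100, with DMSO as max and a low control as min.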

Assay [2] concerns the target T1, Inhibitor of nuclear factor kappa-B kinase subunit beta (Homo sapiens) (UniProt O14920).
T1 sequence (whole entry): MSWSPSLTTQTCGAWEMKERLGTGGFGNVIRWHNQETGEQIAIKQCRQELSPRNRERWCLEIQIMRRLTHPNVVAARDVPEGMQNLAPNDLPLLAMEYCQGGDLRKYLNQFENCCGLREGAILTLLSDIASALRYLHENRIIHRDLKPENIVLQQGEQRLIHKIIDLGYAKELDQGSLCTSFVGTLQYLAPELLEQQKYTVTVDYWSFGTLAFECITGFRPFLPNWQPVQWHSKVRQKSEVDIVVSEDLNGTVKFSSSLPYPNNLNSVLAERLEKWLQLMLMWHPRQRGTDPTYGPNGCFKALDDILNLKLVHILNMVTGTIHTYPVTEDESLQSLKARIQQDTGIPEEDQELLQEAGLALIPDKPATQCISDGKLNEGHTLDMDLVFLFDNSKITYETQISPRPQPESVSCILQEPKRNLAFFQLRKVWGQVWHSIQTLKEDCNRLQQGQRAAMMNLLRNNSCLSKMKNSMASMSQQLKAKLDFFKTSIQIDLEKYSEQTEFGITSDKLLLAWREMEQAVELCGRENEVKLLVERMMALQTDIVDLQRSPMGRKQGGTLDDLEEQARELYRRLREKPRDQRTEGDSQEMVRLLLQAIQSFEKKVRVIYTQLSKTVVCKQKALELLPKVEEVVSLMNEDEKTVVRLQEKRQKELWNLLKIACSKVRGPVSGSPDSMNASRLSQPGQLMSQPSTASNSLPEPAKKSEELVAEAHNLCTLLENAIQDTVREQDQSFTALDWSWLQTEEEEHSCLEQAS
The experiment in a line: Inhibition of human N-terminal His-tagged truncated IKKB (1 to 662 residues) expressed in baculovirus expression system at 1 uM using FAM-labeled peptide as substrate after 10 mins by mobility shift assay relative to control. An outline of the steps:
as §1

Assay [3] addresses Serine/threonine-protein kinase PAK 2 (Homo sapiens) (UniProt Q13177). Briefly: Inhibition of human N-terminal GST-tagged full length PAK2 (1 to 524 residues) expressed in baculovirus expression system at 1 uM using FAM-labeled peptide as substrate after 10 mins by mobility shift assay relative to control. Put shortly:
as §1

For assay [4], the target named is Tyrosine-protein kinase JAK2 (Homo sapiens) (UniProt O60674). Briefly: Inhibition of human N-terminal His-tagged JAK2 catalytic domain (826 to 1132 residues) expressed in baculovirus expression system at 1 uM using FAM-labeled peptide as substrate after 10 mins by mobility shift assay relative to control. Put shortly: as §1
Assay [5] deals with Receptor tyrosine-protein kinase erbB-4 (Homo sapiens) (UniProt Q15303). The experiment in a line: Inhibition of N-terminal GST-tagged human HER4 cytoplasmic domain (676 to 1308 residues) expressed in baculovirus expression system at 1 uM using FAM-labeled peptide as substrate after 10 mins by mobility shift assay relative to control. An outline of the steps: as §1
The target of assay [6] is Receptor-type tyrosine-protein kinase FLT3 (Homo sapiens) (UniProt P36888). Briefly: Inhibition of human N-terminal GST-tagged FLT3 cytoplasmic domain (564 to 993 residues) expressed in baculovirus expression system at 1 uM using FAM-labeled peptide as substrate after 10 mins by mobility shift assay relative to control. An outline of the steps: as §1
The target of assay [7] is Platelet-derived growth factor receptor beta (Homo sapiens) (UniProt P09619). The experiment in a line: Inhibition of N-terminal GST-tagged human PDGFRbeta cytoplasmic domain (557 to 1106 residues) expressed in baculovirus expression system at 1 uM using FAM-labeled peptide as substrate after 10 mins by mobility shift assay relative to control. Put shortly: as §1
Assay [8] deals with Vascular endothelial growth factor receptor 1 (Homo sapiens) (UniProt P17948). The experiment in a line: Inhibition of recombinant human GST-tagged FLT1 cytoplasmic domain (781 to 1338 residues) expressed in baculovirus expression system at 1 uM using FAM-labeled peptide as substrate after 10 mins by mobility shift assay relative to control. Put shortly:
as §1

In assay [9] the target is Tyrosine-protein kinase JAK1 (Homo sapiens) (UniProt P23458). Briefly: Inhibition of human N-terminal GST-tagged JAK1 catalytic domain (850 to 1154 residues) expressed in baculovirus expression system at 1 uM using FAM-labeled peptide as substrate after 10 mins by mobility shift assay relative to control. An outline of the steps: as §1
Assay [10] addresses Vascular endothelial growth factor receptor 3 (Homo sapiens) (UniProt P35916). The experiment in a line: Inhibition of recombinant human GST-tagged FLT4 cytoplasmic domain (800 to 1297 residues) expressed in baculovirus expression system at 1 uM using FAM-labeled peptide as substrate after 10 mins by mobility shift assay relative to control. Put shortly:
as §1

Assay [11] deals with Mast/stem cell growth factor receptor Kit (Homo sapiens) (UniProt P10721). Briefly: Inhibition of recombinant human N-terminal GST-tagged c-KIT (544 to end residues) expressed in baculovirus infected Sf21 cells at 1 uM using FAM-labeled peptide as substrate after 10 mins by mobility shift assay relative to control. Put shortly:
as §1

The target in assay [12] is Insulin-like growth factor 1 receptor (Homo sapiens) (UniProt P08069). The experiment in a line: Inhibition of human His-tagged IGF1R cytoplasmic domain (960 to 1397 residues) expressed in baculovirus expression system at 1 uM using FAM-labeled peptide as substrate after 10 mins by mobility shift assay relative to control. Put shortly: as §1
Assay [13] addresses Fibroblast growth factor receptor 4 (Homo sapiens) (UniProt P22455). The experiment in a line: Inhibition of N-terminal GST-tagged human FGFR4 cytoplasmic domain (460 to 802 residues) expressed in baculovirus expression system at 1 uM using FAM-labeled peptide as substrate after 10 mins by mobility shift assay relative to control. An outline of the steps: as §1
Assay [14] has as its target Hepatocyte growth factor receptor (Homo sapiens) (UniProt P08581). Briefly: Inhibition of N-terminal GST-tagged human MET cytoplasmic domain (956 to 1390 residues) expressed in baculovirus expression system at 1 uM using FAM-labeled peptide as substrate after 10 mins by mobility shift assay relative to control. Put shortly:
as §1

Assay [15] has as its system HCC827. The experiment in a line: Antiproliferative activity against human HCC827 cells after 72 hrs by MTT assay. The class given is functional, cell-based. The settings on record: HCC827, 72 h. An outline of the steps:
(§2)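 Cells seeded at 3000/well in growth medium with 10% FBS and left overnight. Treated in triplicate for 72 h at nine concentrations (0.458 to 30,000 nM), with DMSO-only controls. MTT (5 mg/mL) added for the last 4 h, formazan dissolved in DMSO, absorbance read at 490 nm. IC50 from non-linear sigmoidal dose-response fit.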
Background: Tetrazolium dyes change colour on reduction, which living cells bring about.

The subject of assay [16] is A-431. Briefly: Antiproliferative activity against human A431 cells after 72 hrs by MTT assay. Type of assay: functional, cell-based. The note with it: A-431, 72 h. An outline of the steps: as §2

pIC50: −log10 of the molar value.

Tyrosine-protein kinase JAK1 (Homo sapiens), sequence (P23458 whole entry, the tested form may be a part): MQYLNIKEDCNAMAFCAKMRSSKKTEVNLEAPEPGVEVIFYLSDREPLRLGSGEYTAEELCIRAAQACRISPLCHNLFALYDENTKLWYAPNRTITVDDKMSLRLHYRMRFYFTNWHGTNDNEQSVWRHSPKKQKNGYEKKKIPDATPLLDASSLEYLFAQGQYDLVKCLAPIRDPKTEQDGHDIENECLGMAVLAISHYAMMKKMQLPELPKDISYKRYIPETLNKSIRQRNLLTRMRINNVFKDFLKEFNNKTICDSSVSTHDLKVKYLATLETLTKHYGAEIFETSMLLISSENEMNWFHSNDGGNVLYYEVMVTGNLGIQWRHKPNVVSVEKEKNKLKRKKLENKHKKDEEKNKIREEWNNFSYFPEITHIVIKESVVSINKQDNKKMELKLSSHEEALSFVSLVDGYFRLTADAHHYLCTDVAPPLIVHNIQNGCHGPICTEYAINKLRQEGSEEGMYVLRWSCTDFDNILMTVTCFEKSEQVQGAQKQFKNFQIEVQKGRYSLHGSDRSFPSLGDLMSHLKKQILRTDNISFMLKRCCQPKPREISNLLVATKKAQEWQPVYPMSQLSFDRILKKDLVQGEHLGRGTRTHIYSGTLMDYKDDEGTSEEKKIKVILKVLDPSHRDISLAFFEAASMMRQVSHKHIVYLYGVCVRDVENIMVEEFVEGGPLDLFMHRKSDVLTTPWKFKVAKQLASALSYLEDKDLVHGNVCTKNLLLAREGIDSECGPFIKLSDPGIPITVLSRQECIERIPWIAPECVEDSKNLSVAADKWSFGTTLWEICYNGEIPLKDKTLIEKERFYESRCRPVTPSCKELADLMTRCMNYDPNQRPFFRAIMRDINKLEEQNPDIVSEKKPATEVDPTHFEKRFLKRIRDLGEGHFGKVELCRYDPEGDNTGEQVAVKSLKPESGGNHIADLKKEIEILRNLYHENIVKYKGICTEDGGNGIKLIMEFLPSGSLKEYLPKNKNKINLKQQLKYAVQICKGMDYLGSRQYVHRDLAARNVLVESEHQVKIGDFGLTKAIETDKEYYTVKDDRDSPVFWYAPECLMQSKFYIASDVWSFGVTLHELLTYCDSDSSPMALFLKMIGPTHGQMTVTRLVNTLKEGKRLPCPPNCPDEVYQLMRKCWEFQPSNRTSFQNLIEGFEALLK
Receptor tyrosine-protein kinase erbB-4 (Homo sapiens), sequence (Q15303 whole entry, the tested form may be a part): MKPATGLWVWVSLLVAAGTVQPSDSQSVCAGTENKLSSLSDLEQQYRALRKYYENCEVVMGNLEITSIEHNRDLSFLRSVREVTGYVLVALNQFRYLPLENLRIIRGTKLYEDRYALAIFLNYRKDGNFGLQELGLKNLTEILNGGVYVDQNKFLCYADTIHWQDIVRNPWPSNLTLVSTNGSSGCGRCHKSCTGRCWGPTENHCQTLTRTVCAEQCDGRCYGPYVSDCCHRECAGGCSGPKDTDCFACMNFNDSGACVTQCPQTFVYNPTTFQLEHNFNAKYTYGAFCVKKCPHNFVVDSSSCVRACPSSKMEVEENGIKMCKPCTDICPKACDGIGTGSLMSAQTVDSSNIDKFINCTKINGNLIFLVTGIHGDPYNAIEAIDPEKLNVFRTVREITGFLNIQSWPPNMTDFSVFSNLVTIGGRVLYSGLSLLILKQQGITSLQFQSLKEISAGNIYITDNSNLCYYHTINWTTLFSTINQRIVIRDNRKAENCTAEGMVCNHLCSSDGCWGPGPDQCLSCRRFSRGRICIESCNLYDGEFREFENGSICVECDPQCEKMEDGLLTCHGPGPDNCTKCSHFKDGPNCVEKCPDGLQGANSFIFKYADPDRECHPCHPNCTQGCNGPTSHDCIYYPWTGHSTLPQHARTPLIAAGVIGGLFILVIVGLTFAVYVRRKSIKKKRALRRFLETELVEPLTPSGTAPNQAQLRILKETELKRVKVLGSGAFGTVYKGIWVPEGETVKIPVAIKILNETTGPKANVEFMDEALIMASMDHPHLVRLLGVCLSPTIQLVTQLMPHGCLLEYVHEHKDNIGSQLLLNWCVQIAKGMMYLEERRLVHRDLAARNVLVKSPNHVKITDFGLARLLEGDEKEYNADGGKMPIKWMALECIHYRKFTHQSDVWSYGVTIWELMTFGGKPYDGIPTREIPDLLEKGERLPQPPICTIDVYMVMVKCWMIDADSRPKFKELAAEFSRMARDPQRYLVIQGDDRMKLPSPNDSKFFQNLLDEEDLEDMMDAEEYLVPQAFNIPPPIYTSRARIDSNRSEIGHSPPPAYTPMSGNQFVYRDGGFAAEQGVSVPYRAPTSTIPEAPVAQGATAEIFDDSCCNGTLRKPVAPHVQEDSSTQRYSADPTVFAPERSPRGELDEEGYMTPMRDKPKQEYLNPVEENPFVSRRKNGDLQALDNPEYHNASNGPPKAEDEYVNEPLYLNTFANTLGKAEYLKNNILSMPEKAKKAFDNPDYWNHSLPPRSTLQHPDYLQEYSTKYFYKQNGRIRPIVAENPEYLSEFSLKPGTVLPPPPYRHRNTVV
Serine/threonine-protein kinase PAK 2 (Homo sapiens), sequence (Q13177 whole entry, the tested form may be a part): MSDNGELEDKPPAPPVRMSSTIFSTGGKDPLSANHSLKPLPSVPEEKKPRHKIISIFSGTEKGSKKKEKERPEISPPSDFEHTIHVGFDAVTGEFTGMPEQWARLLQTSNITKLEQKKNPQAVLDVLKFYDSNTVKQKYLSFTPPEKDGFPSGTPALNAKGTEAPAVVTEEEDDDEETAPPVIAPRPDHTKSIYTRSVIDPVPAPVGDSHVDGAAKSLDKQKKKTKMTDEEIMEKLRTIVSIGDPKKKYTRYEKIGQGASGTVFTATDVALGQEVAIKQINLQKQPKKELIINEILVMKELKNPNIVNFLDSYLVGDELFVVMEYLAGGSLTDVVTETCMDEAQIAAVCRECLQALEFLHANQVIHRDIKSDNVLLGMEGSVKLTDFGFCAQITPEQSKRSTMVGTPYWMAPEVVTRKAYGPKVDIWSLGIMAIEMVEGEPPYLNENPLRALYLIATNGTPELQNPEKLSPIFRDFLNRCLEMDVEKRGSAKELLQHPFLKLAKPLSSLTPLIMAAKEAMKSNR
Tyrosine-protein kinase JAK2 (Homo sapiens), sequence (O60674 whole entry, the tested form may be a part): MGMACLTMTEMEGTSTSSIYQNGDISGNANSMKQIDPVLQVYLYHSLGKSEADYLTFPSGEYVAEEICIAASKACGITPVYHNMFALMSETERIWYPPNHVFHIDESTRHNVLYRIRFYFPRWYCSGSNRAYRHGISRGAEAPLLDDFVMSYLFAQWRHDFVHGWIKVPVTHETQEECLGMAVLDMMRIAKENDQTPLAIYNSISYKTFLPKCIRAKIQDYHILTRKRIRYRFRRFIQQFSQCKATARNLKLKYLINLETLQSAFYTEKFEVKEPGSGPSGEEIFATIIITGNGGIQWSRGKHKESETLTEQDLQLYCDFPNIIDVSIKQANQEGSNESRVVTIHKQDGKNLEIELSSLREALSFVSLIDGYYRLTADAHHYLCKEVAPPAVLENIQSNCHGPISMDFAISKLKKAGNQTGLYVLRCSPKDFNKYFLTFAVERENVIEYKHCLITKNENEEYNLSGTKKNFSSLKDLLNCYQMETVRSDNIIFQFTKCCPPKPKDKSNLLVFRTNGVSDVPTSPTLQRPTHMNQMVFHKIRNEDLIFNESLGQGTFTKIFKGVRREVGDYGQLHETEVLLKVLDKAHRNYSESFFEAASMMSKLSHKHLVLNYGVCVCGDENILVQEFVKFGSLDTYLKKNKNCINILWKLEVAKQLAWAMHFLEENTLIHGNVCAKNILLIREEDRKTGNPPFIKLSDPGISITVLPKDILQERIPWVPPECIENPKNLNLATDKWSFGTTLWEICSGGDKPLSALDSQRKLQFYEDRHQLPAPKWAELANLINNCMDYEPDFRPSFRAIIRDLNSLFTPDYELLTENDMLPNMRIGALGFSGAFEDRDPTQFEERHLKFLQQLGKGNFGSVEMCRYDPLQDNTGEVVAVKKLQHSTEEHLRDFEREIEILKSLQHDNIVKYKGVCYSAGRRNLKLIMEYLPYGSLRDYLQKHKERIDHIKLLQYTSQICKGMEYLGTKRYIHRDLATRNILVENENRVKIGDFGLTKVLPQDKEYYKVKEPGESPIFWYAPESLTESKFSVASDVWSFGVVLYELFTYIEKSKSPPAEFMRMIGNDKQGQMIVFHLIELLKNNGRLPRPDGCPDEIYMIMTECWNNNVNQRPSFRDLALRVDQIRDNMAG
Mast/stem cell growth factor receptor Kit (Homo sapiens), sequence (P10721 whole entry): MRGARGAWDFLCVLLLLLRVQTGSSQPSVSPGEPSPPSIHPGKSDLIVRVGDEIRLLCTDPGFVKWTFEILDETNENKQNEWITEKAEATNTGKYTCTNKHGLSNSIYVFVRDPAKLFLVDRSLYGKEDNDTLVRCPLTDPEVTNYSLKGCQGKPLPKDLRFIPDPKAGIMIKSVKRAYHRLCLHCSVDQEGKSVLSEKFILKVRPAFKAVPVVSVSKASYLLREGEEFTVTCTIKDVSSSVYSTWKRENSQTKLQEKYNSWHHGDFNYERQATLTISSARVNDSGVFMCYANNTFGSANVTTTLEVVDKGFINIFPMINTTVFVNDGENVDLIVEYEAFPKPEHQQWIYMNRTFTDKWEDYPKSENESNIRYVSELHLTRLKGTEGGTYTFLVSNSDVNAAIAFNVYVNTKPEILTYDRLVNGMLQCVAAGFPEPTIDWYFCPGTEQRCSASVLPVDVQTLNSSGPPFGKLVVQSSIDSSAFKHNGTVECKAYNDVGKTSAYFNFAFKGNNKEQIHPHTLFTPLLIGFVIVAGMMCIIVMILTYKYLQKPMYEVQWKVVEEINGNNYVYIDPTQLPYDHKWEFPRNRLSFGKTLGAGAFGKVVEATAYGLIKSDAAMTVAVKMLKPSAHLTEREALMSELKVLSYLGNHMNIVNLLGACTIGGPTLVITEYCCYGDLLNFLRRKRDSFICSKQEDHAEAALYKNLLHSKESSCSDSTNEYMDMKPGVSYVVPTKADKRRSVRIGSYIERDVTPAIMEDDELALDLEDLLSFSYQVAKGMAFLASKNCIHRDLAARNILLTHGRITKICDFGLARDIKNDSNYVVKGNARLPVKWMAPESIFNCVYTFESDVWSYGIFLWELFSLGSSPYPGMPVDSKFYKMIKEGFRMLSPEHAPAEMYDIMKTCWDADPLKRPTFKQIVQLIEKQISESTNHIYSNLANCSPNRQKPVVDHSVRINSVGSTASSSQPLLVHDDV

In general, inhibition refers to the change of the read-out against control, counted positive when it falls. Turning to `CCOC(=O)c1ccc(Nc2cc(NC(=O)CCCC(=O)O)ncn2)cc1`, the inhibition is 56.3% in assay [1]; 1.2% in assay [2]; 15.7% in assay [3]; 4.2% in assay [4]; 27.1% in [5]; 11.5% in assay [6]. Also, the inhibition is 24.2% in [7]; 2.9% in [8]; -3.1% in [9]; 28.2% in assay [10]; 5.9% in [11]; 9.2% in [12]. The inhibition in assay [13] was -0.6%; in [14], 4.4%.
As a reminder, the pIC50 is the IC50 on a negative log10 scale, so that one unit is a factor of ten. A higher pIC50 goes with a small IC50. For the compound `COc1ccc(Nc2cc(NC(=O)c3ccccc3)ncn2)cc1`, the inhibition in [1] is 44.8%; in assay [2] it was 3.5%; in [3] it was 13.4%; in assay [4], -4.2%; in assay [5], 71.4%; in assay [6], 6.9%. Also, the inhibition in assay [7] was 29.4%; in assay [8], 2.3%; in assay [9], -0.8%; in assay [10], 21.6%; in [11], 26%; in [12], 5.3%. In addition, the inhibition in [13] was 1.8%; in assay [14], 3.3%. Also, the pIC50 was 5.27 in assay [15] and 5.02 in [16].
`O=C(O)CCCC(=O)Nc1cc(N2CCOCC2)ncn1`: the inhibition in assay [1] was 21.6%; in assay [2], -3.2%; in assay [3] it was 9.4%; in assay [4] it was 0.2%; in assay [5], 8.3%; in [6], 16.4%. In addition, the inhibition in assay [7] was 10%; in [8], -9.5%; in assay [9], -2.4%; in [10] it was 9.5%; in assay [11], -4.4%; in assay [12] it was 4%. Also, the figures for the inhibition in assay [13] and in assay [14] were 4% and 9.2%, respectively. Moreover, the pIC50 in assay [15] is 5.81; in [16], 6.11.
In the case of `COc1cccc(Nc2cc(Nc3cc(OC)ccc3OC)ncn2)c1`, the inhibition in assay [1] was 53.5%; in assay [2], -2.1%; in [3] it was 4.7%; in assay [4], 0.7%; in assay [5], 11.3%; in [6], 59.1%. The inhibition is 30.4% in assay [7]; 18.1% in [8]; -1.4% in assay [9]; 47.3% in [10]; 0.4% in assay [11]; 6.3% in assay [12]. The inhibition in [13] stood at 4.8%; in assay [14], 7.2%. Besides, the results for the negative logarithm of the IC50 (pIC50) in [15] and in assay [16] were 5.94 and 6.13, respectively.
Take `O=C(O)CCCC(=O)Nc1cc(Nc2cccc(Cl)c2)ncn1`: the inhibition in [1] came to 78.2%; in assay [2], 1.1%; in assay [3], 16.9%; in [4], 12.7%; in assay [5], 88.6%; in [6] it was 35.5%. Also, the inhibition in [7] is 74.1%; in assay [8] it was 12.3%; in [9] it was -1%; in assay [10], 29.4%; in [11], 13.3%; in [12], 13.2%. Also, the inhibition in [13] came to 8.8%; in [14], 4%. Further, the pIC50 is 5.40 in [15] and under 4.52 in assay [16].
On to `COc1cccc(Nc2cc(NC(=O)CCCC(=O)O)ncn2)c1`, for which the inhibition in [1] was 13.5%; in assay [2] it was 13.3%; in [3] it was 18.9%; in assay [4] it was 17.7%; in assay [5], 21.7%; in assay [6] it was 10.5%. Also, the inhibition in assay [7] is 10.3%; in assay [8], 11.8%; in [9], -0.7%; in [10], 29.4%; in assay [11] it was 13.3%; in [12] it was 10.1%. Also, the inhibition is 21.6% in [13] and 12% in assay [14].
